Bioassay records (PubChem BioAssay)
Shown are actives, neighbours in structure and some others; about 1.4% of the full set was active somewhere.
Tn7 DDE FP = inhibitors of Tn7 peptide binding to fibrin DD(E), primary screen, biochemical, fluorescence polarization, human fibrin, Tn7 probe. inhibition, % at 8.3 µM. hit rate 0.13% among 370,000. FP displacement of FITC-Tn7 peptide from fibrin DD(E); 0% = median of compound wells per plate;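 active means inhibition above the mean of compounds falling within the control limits plus 3 SD of them, cut at about 14% in these data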;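 further: 0% = plate median of compound wells and 100% = 10 µM Aha-Tn7 peptide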
Target sequence (P02675 whole entry, looked up): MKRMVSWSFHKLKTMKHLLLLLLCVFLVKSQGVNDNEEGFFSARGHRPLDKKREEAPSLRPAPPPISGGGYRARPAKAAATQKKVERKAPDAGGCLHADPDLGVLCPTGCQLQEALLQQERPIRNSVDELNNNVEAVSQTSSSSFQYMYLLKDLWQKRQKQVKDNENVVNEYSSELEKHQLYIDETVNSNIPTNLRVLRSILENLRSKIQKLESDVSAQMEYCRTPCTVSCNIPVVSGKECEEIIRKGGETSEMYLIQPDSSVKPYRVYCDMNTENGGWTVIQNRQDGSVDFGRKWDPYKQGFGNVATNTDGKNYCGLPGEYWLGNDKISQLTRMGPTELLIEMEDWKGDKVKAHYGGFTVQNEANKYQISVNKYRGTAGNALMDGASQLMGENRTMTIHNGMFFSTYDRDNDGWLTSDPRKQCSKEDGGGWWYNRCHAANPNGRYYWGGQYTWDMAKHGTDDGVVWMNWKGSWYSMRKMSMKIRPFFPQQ
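Assay system: Human fibrin DD(E) protein | Medium: Tris buffer with calcium and detergent, pH 7.8 | Reagent: 0.1 µM fluorescent Tn7 | Compound dosing: Single point at 8.3 µM | Times: 10 min preincubation, 3 h with tracer, room temperature | Detection: Fluorescence polarization of the labelled Tn7 tracer | Controls: Aha-Tn7 high control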
CAL PDZ FP-1 = untagged CAL PDZ binding inhibitors, primary screen, biochemical, fluorescence polarization, HTS. Golgi-associated PDZ and coiled-coil motif-containing protein (Homo sapiens), Q9HD26. purified CAL PDZ, TMR-peptide fluorescence polarization, 1 h. inhibition, % at 24.9 µM. hit rate 0.92% among 300,000. AID 602252, 2012;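 active means mean inhibition of at least 30% with at least half of replicates also reaching 30%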;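 further: 0% = DMSO neutral control and 100% = excess unlabeled competitor peptide PRC23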
DDE Tn6 FP inh = inhibitors of Tn6 peptide binding to fibrin DD(E), primary screen, biochemical, fluorescence polarization, human fibrin, Tn6 probe; Fibrin DD(E) TRITC-Tn6 fluorescence polarization displacement; inhibition, % at 8.3 µM; hit rate 0.21% among 370,000; AID 720509, 2013;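 active means inhibition above a per-campaign cutoff: mean of compounds within control limits plus 3 SD, cut at about 15% in these data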;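 further: 0% = median of all compound wells on the plate and 100% = blocking peptide control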
Arr AP2 block = inhibitors of beta-arrestin/AP2 binding, primary screen, biochemical, GPCR trafficking, flow cytometry | beta-arrestin 1 C-terminal peptide binding to AP2 beta2-adaptin appendage (human) | FITC-arrestin peptide / GST-AP2 beads; AP2 beta2 appendage carries R879A mutation | inhibition, % at 10 µM | hit rate 0.31% among 340,000 | AID 504490, 2011;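 active means inhibition above a set limit, near 3 SD of compounds lacking own fluorescence, cut at about 54% in these data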;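 further: plate controls were DMSO wells for no effect and 5 µM unlabelled arrestin peptide for full effect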
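Material – GST-tagged AP2 beta2-adaptin appendage (R879A) on 4 µm glutathione beads · Probe or stimulus – fluorescein-tagged arrestin peptide at 50 nM final · Timing – 12 min plus 1 h, RT · Detection – bead flow cytometry, FITC channel · Read-out basis – inhibition as reduced fluorescein signal on beads, percent · Medium – PBS plus Tween 20 (0.05%) and BSA (0.1%)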
CAL PDZ FP-2 = CAL PDZ peptide-binding inhibitors, primary screen, biochemical, fluorescence polarization, Cer-tagged CAL PDZ, HTS; Golgi-associated PDZ and coiled-coil motif-containing protein (Homo sapiens), Q9HD26; purified CAL PDZ, TMR-peptide fluorescence polarization, 1 h; inhibition, % at 20 µM; hit rate 0.02% among 330,000; AID 504414, 2011;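 active means highest replicate inhibition of at least 40%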;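 further: plate controls were DMSO neutral control wells for no effect and unlabeled competitor peptide control wells for full effect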
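material = purified tagged CAL PDZ domain construct (CerCALP) | compound dosing = 20 µM, one dose | times = 1 h at RT | measured by = fluorescence polarization from S- and P-plane intensities, G-factor corrected | read-out = inhibition from polarization loss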
Tn7 DDE conf = inhibitors of Tn7 peptide binding to fibrin DD(E), confirmation, biochemical, fluorescence polarization, human fibrin, Tn7 probe; shares compounds with Tn7 DDE FP; FP displacement of TRITC-Tn7 peptide from DD(E); 0% set at plate's compound-well median; inhibition, % at 8.3 µM; hit rate 5% among 460;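 active means inhibition above the campaign cutoff, the mean of compounds within control limits plus 3 SD, cut at about 14% in these data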;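 further: 100% = median FP of high control wells holding Aha-Tn7 inhibitor peptide; displacers lower polarization since freed probe rises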
Tn7 DDE ctr = DD(E)-Tn7 binding inhibition, counter-screen; shares compounds with Tn7 DDE FP; fibrin DD(E), TRITC-Tn7 probe displacement, fluorescence polarization; inhibition, % at 8.3 µM; hit rate 3% among 460; AID 720633;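 active means inhibition above the cutoff, the mean of compounds lying between the control bounds plus 3 SD of those compounds, cut at about 17% in these data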;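 further: 0% = median of compound sample wells and 100% = excess unlabeled Aha-Tn7 peptide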
An asterisk follows results filed as active; / = no result given.

SMILES | Tn7 DDE FP | CAL PDZ FP-1 | DDE Tn6 FP inh | Arr AP2 block | CAL PDZ FP-2 | Tn7 DDE conf | Tn7 DDE ctr
O=C(Nc1ccc(S(=O)(=O)N2CCCC2)cc1)Nc1ccc(F)cc1F | 10 | 0 | -5 | 23 | -4 | / | /
C[C@@H]1CN([C@H](C)CO)C(=O)CCCn2cc(nn2)CO[C@H]1CN(C)S(=O)(=O)c1cn(C)cn1 | 0 | / | -4 | / | / | / | /
O=C(COC(=O)c1ccc(Cl)cc1)NCC1CCCCC1 | 15* | / | -1 | -4 | 0 | -3 | -5
CC(=O)Nc1ccc(NC(=O)[C@@H](NC(=O)c2ccccc2F)C(C)C)cc1 | 15* | -18 | 10 | -4 | -3 | 3 | 3
CCOc1ncccc1C(=O)OCC(=O)Nc1cc(S(=O)(=O)N2CCOCC2)ccc1C | -1 | 0 | 14 | 51 | -1 | / | /
Cc1ccc(CSc2nnc3ccc(-c4ccncc4)nn23)cc1 | 14* | 7 | 2 | 12 | -2 | 0 | -1
CCN(CC)C(=O)CSc1nnc2nnc3cc(Cl)ccc3n12 | 1 | / | 0 | -9 | 0 | / | /
COc1ccc(OCCC(=O)OCC(=O)NCc2ccco2)cc1 | 3 | -1 | -9 | 4 | -1 | / | /
CC(=O)Nc1cc(-c2ccccc2N(C)C)cn2c(-c3ccc(S(C)(=O)=O)cc3)cnc12 | 26* | / | 4 | / | / | -5 | -5
CCc1ccc(CNC(=O)c2cc3c(C)nc4ccccc4c3o2)cc1 | 14* | -2 | -1 | 6 | -2 | -3 | -11
CC(C)[C@H](NC(=O)c1ccco1)C(=O)OCC(=O)Nc1ccc(Cl)c(S(=O)(=O)N(C)C)c1 | 7 | 2 | -1 | -12 | -3 | / | /
O=C1C2CCCN2C(=O)N1CCCN1CCN(c2cccc(Cl)c2)CC1 (stereo not given) | 1 | -7 | -5 | 2 | 0 | / | /
Cc1ccc(C(=O)Nc2cccc([N+](=O)[O-])c2)cc1S(=O)(=O)Nc1cccc(C(=O)O)c1 | -7 | -1 | -3 | 7 | -1 | / | /
COC(=O)c1ccc(Cn2c(C)c(C(=O)NCc3ccc(C#N)cc3)sc2=O)o1 | 14* | / | -4 | / | / | 5 | -1
COc1ccc(N2C(=O)CSC2c2cccc(OC)c2OC)cc1 (stereo not given) | 14* | -3 | -4 | -2 | -3 | -2 | -9
Cc1cc2ncn(S(=O)(=O)N3CCCCC3)c2cc1C | 14* | -5 | 1 | 21 | -3 | -1 | -4
CN(C)S(=O)(=O)c1cccc(NC(=O)C2CCN(S(=O)(=O)c3cccs3)CC2)c1 | 14* | / | -4 | -6 | -1 | -6 | -7
COc1ccc(NC(=O)C(c2cc3c(cc2[N+](=O)[O-])OCO3)N(C)c2ccccc2)cc1 (stereo not given) | 15* | -3 | 2 | 48 | 1 | -5 | -5
Cc1nc2ccc(S(=O)(=O)NCC(=O)N(C)Cc3ccc(F)cc3)cc2s1 | 2 | / | -3 | / | / | / | /
COc1cc(C2c3cc4c(cc3OC(NCc3ccccc3)C2C)OCO4)cc(OC)c1OC (stereo not given) | 14* | -5 | 2 | 3 | 0 | -2 | -3
CCCCCN1CCCCC(NC(=O)c2ccc(F)cc2)C1=O (stereo not given) | -2 | / | -3 | / | / | / | /
Cc1cc(C)n(-c2nc3ccccc3c(=O)n2OCC(=O)Nc2c(C)cccc2C)n1 | 16* | 1 | 2 | 7 | -2 | -15 | -12
Cc1c(Cl)cnc(NC(=O)COC(=O)/C=C/c2ccco2)c1Cl | 3 | 0 | -3 | 28 | -2 | / | /
O=C(CN1CCCN(S(=O)(=O)c2ccc(Br)s2)CC1)Nc1ccc(Cl)cc1 | 11 | / | 1 | -2 | -2 | / | /
Cc1ccc(NC(=O)Cn2c(O)c(N=NC(N)=O)c3ccccc32)cc1 | 14* | -5 | 0 | 28 | -2 | 3 | 3
SMILES | Tn7 DDE FP | CAL PDZ FP-1 | DDE Tn6 FP inh | Arr AP2 block | CAL PDZ FP-2 | Tn7 DDE conf | Tn7 DDE ctr
COC(=O)c1ccc(C(=O)OC)c(NC(=O)CSc2n[nH]c(N)n2)c1 | 5 | 1 | -3 | -2 | 0 | / | /
C=C(C)C1CC=C(C)/C(=N/NC(=O)c2ccc(NC(=O)CCC)cc2)C1 (stereo not given) | 14* | -2 | 6 | 36 | -3 | 8 | 3
N#Cc1ccc(Cl)cc1NC(=O)COC(=O)c1cccc(S(=O)(=O)N2CCOCC2)c1 | 14* | / | 4 | 15 | -1 | 6 | -5
O=C1CN(C(=O)c2ccc3nc(Cc4cccc(Cl)c4)oc3c2)CCN1 | 14* | -4 | 9 | 22 | 0 | 9 | 3
COc1ccc(NC(=O)COC(=O)CC2Sc3ccccc3NC2=O)cc1 (stereo not given) | 15* | 3 | 2 | 34 | -2 | 4 | 4
C(=C\c1ccc2ccccc2n1)/c1ccccc1 | 1 | -6 | 0 | -15 | -2 | / | /
CCOc1ccc(C(C)=O)cc1CSc1nnc(-c2ccoc2C)n1N | 16* | -3 | 11 | 2 | 0 | 9 | 1
O=C(O)c1cc(=O)c2ccccc2[nH]1 | 14* | -4 | 2 | 3 | 1 | -6 | -8
O=C1N(CCCO)CCC12CCC(c1ccccc1)CC2 (stereo not given) | 2 | / | 6 | / | / | / | /
CCOc1ccc(NC(=O)CN2CCN(CC(=O)Nc3ccc4c(c3)OCCO4)CC2)cc1 | 15* | -5 | -1 | 22 | 0 | -1 | -4
CCOC(=O)[C@@]12CCC3=C1N(CCC3)C(=O)[C@H](CC(=O)NCc1ccccc1)C2 | 2 | / | 2 | / | / | / | /
CC1(C)c2[nH]c3ccccc3c2C[C@@H]2C(=O)N(Cc3ccc(F)cc3)C(=O)N21 | 17* | -2 | 3 | 19 | -1 | 13 | 9
